The source made the active and inactive calls. No cut-off for these calls is given here.
Experiments:
Rattus norvegicus [1] = assay: Increase in uterine weight in po dosed ovariectomized rat osteopenia model administered daily measured after 2 weeks; format: functional, organism-based
Rattus norvegicus [2] = assay: Decrease in bone resorption in ovariectomized rat assessed as decrease in urine deoxypyridinoline level at 0.1 mg/kg, po administered daily measured after 2 weeks; format: functional, organism-based; set-up: dose 0.1 mg/kg
Outline: (§1)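 Adult (>6 months) female rats, housed singly on a casein-based diet, ovariectomized under sterile conditions and anesthesia; 6-14 per group. From 24 h after surgery, daily oral gavage of an aqueous suspension in 0.5% Methocel for 2 or 6 weeks. […] Urine deoxypyridinoline measured as bone-resorption marker.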

Estrogen receptor beta = Estrogen receptor beta (Homo sapiens, UniProt Q92731); assay: Inhibition of fluormone ES2 binding to estrogen receptor beta after 1 hr by fluorescence polarization assay
Estrogen receptor [3] = target: T1, Estrogen receptor (Homo sapiens, UniProt P03372); assay: Displacement of radiolabeled estrogen from estrogen receptor alpha by scintillation counting
T1 sequence (P03372 whole entry): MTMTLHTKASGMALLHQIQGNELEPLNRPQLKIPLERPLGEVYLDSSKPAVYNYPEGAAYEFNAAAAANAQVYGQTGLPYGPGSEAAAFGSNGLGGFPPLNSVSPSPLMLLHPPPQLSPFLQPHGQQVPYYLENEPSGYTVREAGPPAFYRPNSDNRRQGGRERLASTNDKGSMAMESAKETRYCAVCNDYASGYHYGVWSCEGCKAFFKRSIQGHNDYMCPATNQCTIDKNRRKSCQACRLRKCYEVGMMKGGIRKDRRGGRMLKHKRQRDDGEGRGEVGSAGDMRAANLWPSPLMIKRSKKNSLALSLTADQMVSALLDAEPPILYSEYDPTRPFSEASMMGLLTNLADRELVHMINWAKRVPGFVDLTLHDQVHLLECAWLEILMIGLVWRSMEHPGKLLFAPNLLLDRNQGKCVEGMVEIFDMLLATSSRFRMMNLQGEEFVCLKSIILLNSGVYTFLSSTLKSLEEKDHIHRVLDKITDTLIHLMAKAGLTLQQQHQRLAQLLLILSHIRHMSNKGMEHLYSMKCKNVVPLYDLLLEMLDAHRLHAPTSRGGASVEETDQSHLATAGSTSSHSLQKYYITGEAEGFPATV

Estrogen receptor [4] = target: T1, Estrogen receptor; assay: Antagonist activity at estrogen receptor in human Ishikawa cells assessed as 17-beta-estradiol-induced alkaline phosphatase activity after 3 days by chemiluminescence assay; format: functional, cell-based
Rattus norvegicus [5] = species on record: Rattus norvegicus; assay: animal or person; format: functional; conditions: Uterus, 72 h, route oral
[6] = Oral bioavailability in rat at 10 mg/kg administered as single dose by LC-MS/MS analysis; format: ADME, organism-based; conditions: in vivo
Outline: (§2)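 Single-dose rat pharmacokinetics. IV dosing at 1-3 mg/kg as a solution in 10% β-cyclodextrin; oral gavage at 10 mg/kg as a uniform suspension in 0.5% methylcellulose. Blood (0.5 mL) collected into heparinized tubes by orbital sinus puncture after dosing. Plasma extracted into acetonitrile with an internal standard and analysed by LC-MS-MS against standards to obtain PK parameters.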

[7] = Cmax in rats after 10 mg/kg oral dose; format: ADME, organism-based; set-up: dose 10 mg/kg, route oral; conditions: rat, in vivo; outline: as §2
[8] = Tmax in rat at 10 mg/kg, po administered as single dose by LC-MS/MS analysis; format: ADME, organism-based; set-up: dose 10 mg/kg, route oral; conditions: in vivo; outline: as §2
[9] = Half life in rat at 10 mg/kg, po administered as single dose by LC-MS/MS analysis; format: ADME, organism-based; set-up: dose 10 mg/kg, route oral; conditions: in vivo; outline: as §2
[10] = AUC in rat at 10 mg/kg, po administered as single dose by LC-MS/MS analysis; format: ADME, organism-based; set-up: dose 10 mg/kg, route oral; conditions: plasma; outline: as §2
Rattus norvegicus [11] = assay: Metabolite Cmax in rats after 10 mg/kg JNJ-1968990 oral dose; format: ADME, organism-based; set-up: dose 10 mg/kg, route oral; conditions: in vivo; outline: as §2
Rattus norvegicus [12] = assay: Metabolic stability in rat assessed as (R)-5-[4-(2-Dimethylamino-ethoxy)-phenyl]-11,12-dihydro-5H-6,13-dioxa-benzo[3,4]cyclohepta[1,2-a]naphthalene-2,8-diol Tmax at 10 mg/kg, po administered as single dose by LC-MS/MS analysis; format: ADME, organism-based; set-up: dose 10 mg/kg, route oral; conditions: in vivo; outline: as §2
Rattus norvegicus [13] = assay: Metabolite Cmax in rats after 10 mg/kg JNJ-26529126 oral dose; format: ADME, organism-based; set-up: dose 10 mg/kg, route oral; conditions: in vivo; outline: as §2
Rattus norvegicus [14] = assay: Metabolic stability in rat assessed as (R)-5-[4-(2-Dimethylamino-ethoxy)-phenyl]-11,12-dihydro-5H-6,13-dioxa-benzo[3,4]cyclohepta[1,2-a]naphthalene-2,8-diol Tmax at 2 mg/kg, iv administered as single dose by LC-MS/MS analysis; format: ADME, organism-based; set-up: dose 2 mg/kg, route intravenous; conditions: in vivo; outline: as §2
Rattus norvegicus [15] = assay: Metabolite Cmax in rats after 10 mg/kg JNJ-26529152 oral dose; format: ADME, organism-based; set-up: dose 10 mg/kg, route oral; conditions: in vivo; outline: as §2
Rattus norvegicus [16] = assay: Metabolite Cmax in rats after 2 mg/kg JNJ-1968990 intravenous dose; format: ADME, organism-based; set-up: dose 2 mg/kg, route intravenous; conditions: in vivo; outline: as §2
Rattus norvegicus [17] = assay: Estrogenic activity in ovariectomized rat assessed as minor increase in uterine epithelial thickness at 0.1 to 1 mg/kg, po administered daily measured after 6 week by immunohistochemical analysis; format: functional, organism-based
Rattus norvegicus [18] = assay: Decrease in bone resorption in ovariectomized rat assessed as decrease in urine deoxypyridinoline level at 0.1 to 1 mg/kg, po administered daily measured after 2 weeks; format: functional, organism-based; outline: as §1
Rattus norvegicus [19] = assay: Decrease in plasma cholesterol level in po dosed ovariectomized rat osteopenia model administered daily measured after 2 weeks; format: functional, organism-based
Rattus norvegicus [20] = assay: Increase in vaginal fluidity in ovariectomized rat at 1.4 mg/kg, po administered daily measured after 6 weeks by cytology analysis; format: functional, organism-based; set-up: dose 1.4 mg/kg
Rattus norvegicus [21] = assay: Increase in vaginal secretion in ovariectomized rat at 0.1 to 1 mg/kg, po administered daily measured after 2 weeks by cytology analysis; format: functional, organism-based
Outline: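 Ovariectomized adult female rats dosed daily by oral gavage (0.5% Methocel suspension) for 2 or 6 weeks from 24 h after surgery. Vaginal fluid collected with a cotton swab and its absolute weight determined per animal.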

Rattus norvegicus [22] = assay: Metabolic stability in rat assessed as 2-Methoxy-5R-(-)-[4-(2-piperidin-1-ylethoxy)-phenyl]-11,12-dihydro-5H-6,13-dioxabenzo[3,4]cyclohepta[1,2-a]-naphthalen-8-ol Tmax at 10 mg/kg, po administered as single dose by LC-MS/MS analysis; format: ADME, organism-based; set-up: dose 10 mg/kg, route oral; conditions: in vivo; outline: as §2
Rattus norvegicus [23] = assay: Metabolic stability in rat assessed as 2-Methoxy-5R-(-)-[4-(2-piperidin-1-ylethoxy)-phenyl]-11,12-dihydro-5H-6,13-dioxabenzo[3,4]cyclohepta[1,2-a]-naphthalen-8-ol Tmax at 2 mg/kg, iv administered as single dose by LC-MS/MS analysis; format: ADME, organism-based; set-up: dose 2 mg/kg, route intravenous; conditions: in vivo; outline: as §2
Rattus norvegicus [24] = assay: Metabolic stability in rat assessed as 8-Methoxy-6R-(-)-[4-(2-piperidin-1-ylethoxy)phenyl]-11,12-dihydro-5H-6,13-dioxabenzo[3,4]cyclohepta-[1,2-a]naphthalen-2-ol Tmax at 10 mg/kg, po administered as single dose by LC-MS/MS analysis; format: ADME, organism-based; set-up: dose 10 mg/kg, route oral; conditions: in vivo; outline: as §2
Rattus norvegicus [25] = assay: Metabolic stability in rat assessed as 8-Methoxy-6R-(-)-[4-(2-piperidin-1-ylethoxy)phenyl]-11,12-dihydro-5H-6,13-dioxabenzo[3,4]cyclohepta-[1,2-a]naphthalen-2-ol Tmax at 2 mg/kg, iv administered as single dose by LC-MS/MS analysis; format: ADME, organism-based; set-up: dose 2 mg/kg, route intravenous; conditions: in vivo; outline: as §2

Estrogen receptor beta, sequence (Q92731 whole entry): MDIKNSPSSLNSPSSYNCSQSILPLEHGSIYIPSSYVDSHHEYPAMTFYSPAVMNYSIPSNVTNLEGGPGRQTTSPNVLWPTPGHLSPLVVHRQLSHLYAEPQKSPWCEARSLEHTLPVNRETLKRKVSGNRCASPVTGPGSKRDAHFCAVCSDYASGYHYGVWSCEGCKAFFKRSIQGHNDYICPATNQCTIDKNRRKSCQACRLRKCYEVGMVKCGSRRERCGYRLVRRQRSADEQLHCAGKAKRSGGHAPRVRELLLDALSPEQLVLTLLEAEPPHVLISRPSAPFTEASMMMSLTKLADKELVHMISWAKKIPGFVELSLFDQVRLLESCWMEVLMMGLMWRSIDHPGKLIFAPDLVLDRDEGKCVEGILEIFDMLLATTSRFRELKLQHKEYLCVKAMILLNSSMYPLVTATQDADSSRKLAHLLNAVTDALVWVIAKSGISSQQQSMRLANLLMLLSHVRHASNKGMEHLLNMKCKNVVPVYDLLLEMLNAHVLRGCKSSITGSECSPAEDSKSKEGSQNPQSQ

Oc1ccc2c(c1)O[C@H](c1ccc(OCCN3CCCCC3)cc1)C1=C2CCOc2cc(O)ccc21
Activity (Rattus norvegicus [1]): inactive | Activity (Rattus norvegicus [2]): Active | IC50 (Estrogen receptor beta): 21 nM | IC50 (Estrogen receptor [3]): 1.1 nM | IC50 (Estrogen receptor [4]): 0.2 nM | inhibition in vivo at 1 mg/kg (Rattus norvegicus [5]): 135% | bioavailability [6]: 11% | Cmax [7]: 91 ng/mL | Tmax [8]: 5 h | half-life [9]: 4.8 h | AUC [10]: 1010 ng·h/mL | Cmax_metabolite (Rattus norvegicus [11]): 3.9 ng/mL | Tmax (Rattus norvegicus [12]): 6 h | Cmax_metabolite (Rattus norvegicus [13]): 14 ng/mL | Tmax (Rattus norvegicus [14]): 8 h | Cmax_metabolite (Rattus norvegicus [15]): 12 ng/mL | Cmax_metabolite (Rattus norvegicus [16]): 1.6 ng/mL

COc1ccc2c(c1)OCCC1=C2[C@@H](c2ccc(OCCN3CCCCC3)cc2)Oc2cc(O)ccc21
Activity (Rattus norvegicus [1]): inactive | Activity (Rattus norvegicus [17]): Active | Activity (Rattus norvegicus [18]): Active | Activity (Rattus norvegicus [19]): Active | Activity (Rattus norvegicus [20]): Active | Activity (Rattus norvegicus [21]): inactive | IC50 (Estrogen receptor beta): 99 nM | IC50 (Estrogen receptor [3]): 5.8 nM | IC50 (Estrogen receptor [4]): 76 nM | inhibition in vivo at 1 mg/kg (Rattus norvegicus [5]): 130% | bioavailability [6]: 61% | Cmax [7]: 228 ng/mL | Tmax [8]: 6 h | half-life [9]: 18.6 h | AUC [10]: 6730 ng·h/mL | Cmax_metabolite (Rattus norvegicus [11]): 91.4 ng/mL | Cmax_metabolite (Rattus norvegicus [16]): 15.2 ng/mL | Tmax (Rattus norvegicus [22]): 8 h | Tmax (Rattus norvegicus [23]): 8 h

COc1ccc2c(c1)O[C@H](c1ccc(OCCN3CCCCC3)cc1)C1=C2CCOc2cc(O)ccc21
Activity (Rattus norvegicus [1]): inactive | Activity (Rattus norvegicus [17]): Active | Activity (Rattus norvegicus [18]): Active | Activity (Rattus norvegicus [19]): Active | IC50 (Estrogen receptor beta): 7 nM | IC50 (Estrogen receptor [3]): 9 nM | IC50 (Estrogen receptor [4]): 259 nM | inhibition in vivo at 1 mg/kg (Rattus norvegicus [5]): 99% | bioavailability [6]: 58% | Cmax [7]: 219 ng/mL | Tmax [8]: 6 h | half-life [9]: 19.8 h | AUC [10]: 6920 ng·h/mL | Cmax_metabolite (Rattus norvegicus [11]): 33.3 ng/mL | Tmax (Rattus norvegicus [24]): 6 h | Cmax_metabolite (Rattus norvegicus [16]): 7.6 ng/mL | Tmax (Rattus norvegicus [25]): 8 h
